Entries after “also recorded” stand apart in the source; their conditions may differ. Read-outs that look alike come from different tables or passages of the source.
Columns and labels:
[1] = tested on: formalin-induced nociceptive behavior; test: Formalin test; type: in vivo; conditions: mice; for effect of the combination of 28 and 31 in formalin test: 28 1 mg/kg ip + 31 1 mg/kg ip
mouse A1AR = conditions: cited from earlier work
[2] = tested on: formalin-induced nociceptive behavior; conditions: cited from earlier work; for effect on second phase of formalin test in presence of A1AR antagonist 29: with 29 (DPCPX) 3 mg/kg ip
hA1AR = molecular target: T1, hA1AR (Homo sapiens, UniProt P30542); conditions: cited from earlier work
T1 sequence (P30542 1-326): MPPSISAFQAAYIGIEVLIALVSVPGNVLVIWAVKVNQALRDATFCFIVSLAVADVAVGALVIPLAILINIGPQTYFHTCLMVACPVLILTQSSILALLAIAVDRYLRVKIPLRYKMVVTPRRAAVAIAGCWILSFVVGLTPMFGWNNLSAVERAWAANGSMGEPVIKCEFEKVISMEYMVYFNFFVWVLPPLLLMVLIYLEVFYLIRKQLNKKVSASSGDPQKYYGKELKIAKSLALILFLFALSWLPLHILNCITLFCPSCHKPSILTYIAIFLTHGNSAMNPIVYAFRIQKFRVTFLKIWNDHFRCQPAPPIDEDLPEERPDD

A2B ARs [3] = molecular target: T2, A2B ARs (Homo sapiens, UniProt P29275); test: Stimulation of adenylyl cyclase activity; type: biochemical
T2 sequence (P29275 1-332): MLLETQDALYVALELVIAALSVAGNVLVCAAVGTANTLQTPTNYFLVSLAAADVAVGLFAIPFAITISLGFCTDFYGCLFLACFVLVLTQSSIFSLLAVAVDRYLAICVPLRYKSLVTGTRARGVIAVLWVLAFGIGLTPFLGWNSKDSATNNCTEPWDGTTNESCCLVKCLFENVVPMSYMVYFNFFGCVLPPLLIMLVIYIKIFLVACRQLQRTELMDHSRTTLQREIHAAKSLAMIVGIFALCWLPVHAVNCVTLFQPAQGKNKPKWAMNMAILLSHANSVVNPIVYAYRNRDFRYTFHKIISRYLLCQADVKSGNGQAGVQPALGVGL
Method in brief: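 Crude membranes came from CHO cells stably transfected with human A2B receptor, from a single high-speed spin. They were resuspended in 50 mM Tris/HCl, pH 7.4, and used immediately. Stimulation of adenylyl cyclase activity gave agonist EC50. […] Values are geometric means with 95% confidence intervals (n ≥ 3).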

A2B ARs [4] = molecular target: T2, A2B ARs; conditions: hA2B; ref Petrelli et al.[7]; cited from earlier work
hA2A receptor = hA2A receptor (Homo sapiens, UniProt P29274); conditions: ref Petrelli et al.[7]; cited from earlier work
Sequence of hA2A receptor (P29274 whole entry): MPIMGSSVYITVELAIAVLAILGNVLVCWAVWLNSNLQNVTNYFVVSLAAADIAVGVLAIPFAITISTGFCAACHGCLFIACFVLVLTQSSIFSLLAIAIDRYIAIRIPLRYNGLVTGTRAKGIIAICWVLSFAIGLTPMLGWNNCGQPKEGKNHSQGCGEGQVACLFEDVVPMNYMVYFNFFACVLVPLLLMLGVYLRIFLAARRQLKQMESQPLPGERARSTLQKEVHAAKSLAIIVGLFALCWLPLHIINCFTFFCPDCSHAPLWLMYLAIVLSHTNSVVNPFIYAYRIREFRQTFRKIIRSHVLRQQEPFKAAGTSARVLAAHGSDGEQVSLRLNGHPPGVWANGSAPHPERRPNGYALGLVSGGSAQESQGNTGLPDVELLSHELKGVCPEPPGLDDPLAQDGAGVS

O[C@@H]1[C@H](O)[C@@H](CCl)O[C@H]1n1cnc2c(NC3C[C@@H]4CC[C@@H]3C4)ncnc21 (mixture of isomers) [Compound 28, 5′-chloro-5′-deoxy-N^6-(±)-endo-norborn-2-yl)adenosine]
effect of the combination of 28 and 31 in formalin test [1]: showed greater effects when combined in reducing both the first and the second phases of formalin test | selectivity mouse A1AR vs A3AR (mouse A1AR): ~ 10 000 fold | effect on second phase of formalin-induced hyperalgesia ([2]; 1–2 mg/kg ip): inhibited the second phase of formalin-induced hyperalgesia in a dose-dependent manner | effect on second phase of formalin test in presence of A1AR antagonist 29 [2]: blocked | selectivity hA1AR vs hA3AR (hA1AR): ~ 2600 fold

CCn1nnc([C@H]2O[C@@H](n3cnc4c(NC5CC5)ncnc43)C(O)C2O)n1 (stereo in doubt) [Compound 1, (2R,3S,4R,5R)-2-(6-(Cyclopropylamino)-9H-purin-9-yl)-5-(2-ethyl-2H-tetrazol-5-yl)tetrahydrofuran-3,4-diol]
functional behaviour at hA2B receptor (A2B ARs [3]): partial A2BAR agonists

CCn1nnc([C@H]2O[C@@H](n3cnc4c(NCC5CC5)ncnc43)C(O)C2O)n1 (stereo in doubt) [Compound 3, (2R,3S,4R,5R)-2-(6-((Cyclopropylmethyl)amino)-9H-purin-9-yl)-5-(2-ethyl-2H-tetrazol-5-yl)tetrahydrofuran-3,4-diol]
functional behaviour at hA2B receptor (A2B ARs [3]): partial A2BAR agonists

CCn1nnc([C@H]2O[C@@H](n3cnc4c(NCc5cccc(F)c5)ncnc43)C(O)C2O)n1 (stereo in doubt) [Compound 9, (2R,3R,4S,5R)-2-(2-Ethyl-2H-tetrazol-5-yl)-5-(6-((3-fluorobenzyl)amino)-9H-purin-9-yl)tetrahydrofuran-3,4-diol]
functional behaviour at hA2B receptor (A2B ARs [3]): partial A2BAR agonists

CCn1nnc([C@H]2O[C@@H](n3cnc4c(NCc5cccc(Cl)c5)ncnc43)C(O)C2O)n1 (stereo in doubt) [Compound 11, (2R,3S,4R,5R)-2-(6-((3-Chlorobenzyl)amino)-9H-purin-9-yl)-5-(2-ethyl-2H-tetrazol-5-yl)tetrahydrofuran-3,4-diol]
effect on formalin-induced nociceptive behavior ([1]; 0.5–1.0 mg/kg ip, 10 min before formalin, P < 0.005): reduced the late nociceptive behavior induced by formalin in a dose-dependent manner

CCn1nnc([C@H]2O[C@@H](n3cnc4c(NC)nc(Cl)nc43)[C@H](O)[C@@H]2O)n1 [Compound 23]
efficacy (pag, partial agonist % efficacy) A2B (A2B ARs [4]): 75%

CCn1nnc([C@H]2O[C@@H](n3cnc4c(NCc5cccc(I)c5)nc(Cl)nc43)[C@H](O)[C@@H]2O)n1 [Compound 26]
effect on formalin-induced nociceptive behavior ([1]; highest dose tested 1 mg/kg ip, 10 min before formalin): inactive | efficacy (pag, partial agonist % efficacy) A2A (hA2A receptor): 75% | efficacy (pag, partial agonist % efficacy) A2B (A2B ARs [4]): 76%

C[C@@]1(O)[C@H](O)[C@@H](CO)O[C@H]1n1cnc2c(NC3CCCC3)nc(Cl)nc21 [Compound 27, 2-chloro-2′-C-methyl-N^6-cyclopentyladenosine]
effect on second phase of formalin-induced hyperalgesia ([2]; 2.5–5 mg/kg ip): inhibited the second phase of formalin-induced hyperalgesia in a dose-dependent manner | effect on second phase of formalin test in presence of A1AR antagonist 29 [2]: blocked

CNC(=O)[C@H]1O[C@@H](n2cnc3c(NCc4cccc(I)c4)nc(Cl)nc32)[C@H](O)[C@@H]1O [Compound 31, 2-chloro-N^6-(3-iodobenzyl)-5′-N-methylcarboxamidoadenosine]
effect of the combination of 22 and 31 in formalin test ([1]; 22 0.3 mg/kg ip + 31 1 mg/kg ip, 10 min before formalin, P < 0.005): completely erased the second phase and reduced the first phase of formalin-induced nociceptive behavior; also recorded: reduced completely the nocifensive behavior in both the first and the second phases of formalin test | effect of the combination of 28 and 31 in formalin test [1]: showed greater effects when combined in reducing both the first and the second phases of formalin test

From publication PMC5669264 (Journal of medicinal chemistry, 2017)
